# In ChEMBL document CHEMBL3585281, “Antibacterial Labdane Diterpenoids from Vitex vestita” (2015):
# Key:
# Format in all cases: functional
# [1] = system: Bacillus cereus; experiment: Antibacterial activity against Bacillus cereus CIP 6624 after 18 hrs by agar dilution method; conditions: CIP 6624, 18 h
# Outline: (§1)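 Agar-dilution MIC against Gram-positive strains. Compounds in DMSO, geometric dilutions giving final 100−0.75 mg/L in Mueller Hinton agar. Strains grown 18 h at 37 °C in trypticase soy broth, diluted in sterile water, spotted by Steers inoculator (about 1000 UFC/spot). Plates incubated 18 h at 37 °C; DMSO blank; ofloxacin positive control. MIC = lowest concentration with no visible growth.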
# [2] = system: Enterococcus faecalis; experiment: Antibacterial activity against Enterococcus faecalis N520 after 18 hrs by agar dilution method; conditions: N520, 18 h; outline: as §1
# [3] = system: Corynebacterium striatum; experiment: Antibacterial activity against Corynebacterium striatum N840 after 18 hrs by agar dilution method; conditions: N840, 18 h; outline: as §1
# [4] = system: Enterococcus faecium; experiment: Antibacterial activity against Enterococcus faecium N733 after 18 hrs by agar dilution method; conditions: N733, 18 h; outline: as §1
# [5] = system: Staphylococcus aureus; experiment: Antibacterial activity against Staphylococcus aureus CRBIP 2121 after 18 hrs by agar dilution method; conditions: CRBIP 2121, 18 h; outline: as §1
# [6] = system: Enterococcus faecium; experiment: Antibacterial activity against Enterococcus faecium CIP 107387 after 18 hrs by agar dilution method; conditions: CIP 107387, 18 h; outline: as §1
# [7] = system: Staphylococcus aureus; experiment: Antibacterial activity against Staphylococcus aureus CIP 5710 after 18 hrs by agar dilution method; conditions: CIP 5710, 18 h; outline: as §1
# [8] = system: Listeria innocua; experiment: Antibacterial activity against Listeria innocua E044 after 18 hrs by agar dilution method; conditions: E044, 18 h; outline: as §1
# [9] = system: Listeria monocytogenes; experiment: Antibacterial activity against Listeria monocytogenes N783 after 18 hrs by agar dilution method; conditions: N783, 18 h; outline: as §1
# [10] = system: MRC5; experiment: Cytotoxicity against human MRC5 cells assessed as growth inhibition at 10^-5 M after 72 hrs by MTS assay relative to control; conditions: MRC5, 72 h, read-out: GI
# Outline: (§2)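 Cells from ATCC; HCT-116 grown in RPMI 1640 and MRC5 in DMEM, each with 10% FCS and 1% glutamine, 37 °C, 5% CO2. Seeded at 2.5 × 10^3 cells/well, cultured 24 h, then exposed to compounds at 1 and 10 μM final for 72 h. MTS read-out, absorbance 490 nm; percent index from treated/control OD490 × 100, three experiments.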
# [11] = system: Listeria monocytogenes; experiment: Antibacterial activity against Listeria monocytogenes N851 after 18 hrs by agar dilution method; conditions: N851, 18 h; outline: as §1
# [12] = system: Enterococcus hirae; experiment: Antibacterial activity against Enterococcus hirae CIP 5855 after 18 hrs by agar dilution method; conditions: CIP 5855, 18 h; outline: as §1
# [13] = system: MRC5; experiment: Cytotoxicity against human MRC5 cells assessed as growth inhibition at 10^-6 M after 72 hrs by MTS assay relative to control; conditions: MRC5, 72 h, read-out: GI; outline: as §2
# [14] = system: Staphylococcus aureus; experiment: Antibacterial activity against Staphylococcus aureus ATCC 9144 oxford after 18 hrs by agar dilution method; outline: as §1
# [15] = system: Bacillus cereus; experiment: Antibacterial activity against Bacillus cereus N258 after 18 hrs by agar dilution method; conditions: N258, 18 h; outline: as §1
# [16] = system: Enterococcus gallinarum; experiment: Antibacterial activity against Enterococcus gallinarum CIP 105985 after 18 hrs by agar dilution method; conditions: CIP 105985, 18 h; outline: as §1
# [17] = system: Staphylococcus epidermidis; experiment: Antibacterial activity against Staphylococcus epidermidis CIP 53124 after 18 hrs by agar dilution method; conditions: CIP 53124, 18 h; outline: as §1
# [18] = system: Staphylococcus aureus; experiment: Antibacterial activity against Staphylococcus aureus CIP 53154 after 18 hrs by agar dilution method; conditions: CIP 53154, 18 h; outline: as §1
# [19] = system: Listeria monocytogenes; experiment: Antibacterial activity against Listeria monocytogenes CIP 103575 after 18 hrs by agar dilution method; conditions: CIP 103575, 18 h; outline: as §1
# [20] = system: Enterococcus faecalis; experiment: Antibacterial activity against Enterococcus faecalis CIP 104676 after 18 hrs by agar dilution method; conditions: CIP 104676, 18 h; outline: as §1
# [21] = system: Enterococcus gallinarum; experiment: Antibacterial activity against Enterococcus gallinarum N489 after 18 hrs by agar dilution method; conditions: N489, 18 h; outline: as §1
# [22] = system: Staphylococcus aureus; experiment: Antibacterial activity against Staphylococcus aureus CIP 53156 after 18 hrs by agar dilution method; conditions: CIP 53156, 18 h; outline: as §1
# [23] = system: Staphylococcus saprophyticus; experiment: Antibacterial activity against Staphylococcus saprophyticus CIP 76125 after 18 hrs by agar dilution method; conditions: CIP 76125, 18 h; outline: as §1
# [24] = system: Enterococcus faecium; experiment: Antibacterial activity against Enterococcus faecium N823 after 18 hrs by agar dilution method; conditions: N823, 18 h; outline: as §1
# [25] = system: HCT-116; experiment: Cytotoxicity against human HCT116 cells assessed as growth inhibition at 10^-6 M after 72 hrs by MTS assay relative to control; conditions: HCT-116, 72 h, read-out: GI; outline: as §2
# [26] = system: Enterococcus avium; experiment: Antibacterial activity against Enterococcus avium CIP 104053 after 18 hrs by agar dilution method; conditions: CIP 104053, 18 h; outline: as §1
# [27] = system: Staphylococcus intermedius; experiment: Antibacterial activity against Staphylococcus intermedius N987 after 18 hrs by agar dilution method; conditions: N987, 18 h; outline: as §1
# [28] = system: Enterococcus casseliflavus; experiment: Antibacterial activity against Enterococcus casseliflavus CIP 103018 after 18 hrs by agar dilution method; conditions: CIP 103018, 18 h; outline: as §1
# [29] = system: Bacillus cereus; experiment: Antibacterial activity against Bacillus cereus N190 after 18 hrs by agar dilution method; conditions: N190, 18 h; outline: as §1
# [30] = system: HCT-116; experiment: Cytotoxicity against human HCT116 cells assessed as growth inhibition at 10^-5 M after 72 hrs by MTS assay relative to control; conditions: HCT-116, 72 h, read-out: GI; outline: as §2
# [31] = system: Enterococcus faecalis; experiment: Antibacterial activity against Enterococcus faecalis CIP 103214 after 18 hrs by agar dilution method; conditions: CIP 103214, 18 h; outline: as §1
# [32] = system: Enterococcus durans; experiment: Antibacterial activity against Enterococcus durans CIP 104999 after 18 hrs by agar dilution method; conditions: CIP 104999, 18 h; outline: as §1
# [33] = system: Staphylococcus haemolyticus; experiment: Antibacterial activity against Staphylococcus haemolyticus CIP 8156 after 18 hrs by agar dilution method; conditions: CIP 8156, 18 h; outline: as §1
# [34] = system: Mammaliicoccus sciuri; experiment: Antibacterial activity against Staphylococcus sciuri N993 after 18 hrs by agar dilution method; conditions: N993, 18 h; outline: as §1
# [35] = system: Staphylococcus lugdunensis; experiment: Antibacterial activity against Staphylococcus lugdunensis ATCC 43809 after 18 hrs by agar dilution method; conditions: ATCC 43809, 18 h; outline: as §1
# [36] = system: Enterococcus faecium; experiment: Antibacterial activity against Enterococcus faecium N507 after 18 hrs by agar dilution method; conditions: N507, 18 h; outline: as §1
# [37] = system: Staphylococcus aureus; experiment: Antibacterial activity against Staphylococcus aureus CIP 483 after 18 hrs by agar dilution method; conditions: CIP 483, 18 h; outline: as §1
# [38] = system: Bacillus spizizenii; experiment: Antibacterial activity against Bacillus subtilis ATCC 6633 after 18 hrs by agar dilution method; conditions: ATCC 6633, 18 h; outline: as §1
# [39] = system: Staphylococcus saprophyticus; experiment: Antibacterial activity against Staphylococcus saprophyticus E260 after 18 hrs by agar dilution method; conditions: E260, 18 h; outline: as §1
# [40] = system: Enterococcus faecium; experiment: Antibacterial activity against Enterococcus faecium N490 after 18 hrs by agar dilution method; conditions: N490, 18 h; outline: as §1
# [41] = system: Staphylococcus aureus; experiment: Antibacterial activity against Staphylococcus aureus CIP 7625 after 18 hrs by agar dilution method; conditions: CIP 7625, 18 h; outline: as §1
# [42] = system: Enterococcus faecalis; experiment: Antibacterial activity against Enterococcus faecalis N491 after 18 hrs by agar dilution method; conditions: N491, 18 h; outline: as §1
# [43] = system: Enterococcus faecalis; experiment: Antibacterial activity against Enterococcus faecalis N518 after 18 hrs by agar dilution method; conditions: N518, 18 h; outline: as §1
# [44] = system: Enterococcus gallinarum; experiment: Antibacterial activity against Enterococcus gallinarum N492 after 18 hrs by agar dilution method; conditions: N492, 18 h; outline: as §1
# [45] = system: Enterococcus casseliflavus; experiment: Antibacterial activity against Enterococcus casseliflavus N487 after 18 hrs by agar dilution method; conditions: N487, 18 h; outline: as §1
# [46] = system: Staphylococcus aureus; experiment: Antibacterial activity against Staphylococcus aureus ATCC 25923 after 18 hrs by agar dilution method; conditions: ATCC 25923, 18 h; outline: as §1
# [47] = system: Listeria monocytogenes; experiment: Antibacterial activity against Listeria monocytogenes N836 after 18 hrs by agar dilution method; conditions: N836, 18 h; outline: as §1
# [48] = system: Enterococcus faecium; experiment: Antibacterial activity against Enterococcus faecium CIP 103014 after 18 hrs by agar dilution method; conditions: CIP 103014, 18 h; outline: as §1
# [49] = system: Streptococcus agalactiae; experiment: Antibacterial activity against Streptococcus agalactiae CIP 103227 after 18 hrs by agar dilution method; conditions: ATCC 13813, 18 h; outline: as §1
# [50] = system: Bacillus cereus; experiment: Antibacterial activity against Bacillus cereus N349 after 18 hrs by agar dilution method; conditions: N349, 18 h; outline: as §1
smiles,measurement,setting,value
C=C1CC[C@H]2C(C)(C)CCC[C@]2(C)[C@H]1C[C@H](O)C1=CCOC1=O,MIC,[1],50 µM
same,MIC,[2],> 79 µM
same,MIC,[3],50 µM
same,MIC,[4],> 79 µM
same,MIC,[5],50 µM
same,MIC,[6],> 79 µM
same,MIC,[7],> 79 µM
same,MIC,[8],50 µM
same,MIC,[9],50 µM
same,inhibition of growth at 10 µM,[10],71%
same,MIC,[11],50 µM
same,MIC,[12],> 79 µM
same,inhibition of growth at 1 µM,[13],0%
same,MIC,[14],50 µM
same,MIC,[15],25 µM
same,MIC,[16],> 79 µM
same,MIC,[17],50 µM
same,MIC,[18],50 µM
same,MIC,[19],> 79 µM
same,MIC,[20],> 79 µM
same,MIC,[21],50 µM
same,MIC,[22],50 µM
same,MIC,[23],> 79 µM
same,MIC,[24],> 79 µM
same,inhibition of growth at 1 µM,[25],0%
same,MIC,[26],> 79 µM
same,MIC,[27],50 µM
same,MIC,[28],> 79 µM
same,MIC,[29],25 µM
same,inhibition of growth at 10 µM,[30],69%
same,MIC,[31],> 79 µM
same,MIC,[32],50 µM
same,MIC,[33],> 79 µM
same,MIC,[34],> 79 µM
same,MIC,[35],79 µM
same,MIC,[36],> 79 µM
same,MIC,[37],> 79 µM
same,MIC,[38],25 µM
same,MIC,[39],> 79 µM
same,MIC,[40],50 µM
same,MIC,[41],> 79 µM
same,MIC,[42],> 79 µM
same,MIC,[43],> 79 µM
same,MIC,[44],> 79 µM
same,MIC,[45],> 79 µM
same,MIC,[46],> 79 µM
same,MIC,[47],50 µM
same,MIC,[48],> 79 µM
same,MIC,[49],50 µM
same,MIC,[50],25 µM
